Data on two compounds can be found in paper PMC6039199 (Clinical and Translational Science, 2018).

The format of data set [1] is in vivo, human. The settings on record: for AUCinf(dn), adjusted least squares geometric mean: N = 8, mixed-effects model; for t1/2 / half-life: arithmetic mean ± SD. The method in brief: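 In period 1, after an overnight fast of at least 8 h, subjects received 15 mg oral unlabeled drug. A 100 μg 14C i.v. microdose (~400 nCi) was infused over ~5 min, ending 1 h post oral dose. Plasma 14C drug was measured by HPLC-AMS and unlabeled drug by HPLC-MS/MS (LLOQ 0.5 ng/mL). Noncompartmental AUClast used linear-log trapezoids and AUCinf = AUClast + Clast*/kel, normalized to the actual dose. F = ratio of adjusted geometric means, from a mixed-effects model on ln AUCinf with 90% CI.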

The format of data set [2] is in vivo, human. The settings on record: for 14C_Total(dn) (14C_Total in dpm/radioactivity dose in dpm), geometric mean: N = 6; for 14C-Total urinary excretion: mean (%CV). The method, boiled down:
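Period 1 was the i.v. 14C microdose. In period 2, after at least 11 days washout and a fast of at least 8 h, subjects took 15 mg oral unlabeled drug (three 5-mg tablets), then a 100 μg oral 14C solution (~400 nCi) with ~240 mL water. Urine 0–96 h was assayed for 14C by AMS, summed as concentration × volume, then normalized to the administered dpm. That dose came from LSC of the solution and syringe weight. Fa = oral/i.v. geometric mean ratio, plus a mixed-effects model using all data.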

Data set [3] in a line: Safety and tolerability assessments in the microtracer study. The class given is in vivo, human. The settings on record: for Adverse events: N = 8. The method in brief:
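Eight healthy adult men, fasted at least 8 h overnight, received the test compound orally plus an i.v. 14C microtracer (period 1), then oral unlabeled drug plus oral 14C microtracer (period 2). Monitoring covered adverse events, vital signs, ECGs and laboratory tests from screening through the study. A telephone follow-up for adverse events was made 14 ± 3 days after the last dose.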

The conditions of data set [4]: dose range of 0.5–300 mg, fasting state; cited from earlier work.
The conditions of data set [5]: cited from earlier work.
The conditions of data set [6]: rats; cited from earlier work.
The conditions of data set [7]: dogs; cited from earlier work.
The next data set deals with Caco‐2 cells. Particulars: cited from earlier work.
For data set [8] the following is noted: ref data on file; cited from earlier work.
[9] abbreviates: 100 μg i.v. 14C, geometric mean (geometric %CV).
Setting [10] is: 15 mg oral unlabeled, dose-normalized to 1 mg, geometric mean (geometric %CV).

“And” between values parts separate entries of the source, which are not always exact repeats. Equal values may be shown once. “Also recorded” adds a separate entry of the source. Read-outs that look alike come from different tables or passages of the source. Marks after values point to notes of the source that are not given here.

Turning to ^14C‐ertugliflozin, in data set [1] (100 μg i.v. 14C (Reference)), the “AUCinf(dn), adjusted least squares geometric mean” value was 88.96 ng·h/mL/mg. Also, in [1] (100 μg i.v. 14C microdose, period 1, N = 8, geometric mean (geometric %CV)), the AUCinf is 8.477 (15) ng·h/mL. The “Time quantifiable in plasma postdose” value in data set [1] (100 μg i.v. 14C microdose, HPLC-AMS, LLOQ 20.4 pg/mL) is given as about 24 h. For the same compound, the Tmax in data set [1] (100 μg i.v. 14C, 5-min infusion, relative to infusion start, median (range)) is recorded as 0.083 (0.083–0.100) h. This compound also came in with a t1/2 in data set [1] (100 μg i.v. 14C) of 8.098 ± 2.248 h. For the same compound, the “Cmax(dn)” value in data set [1] (100 μg i.v. 14C, dose-normalized to 1 mg, geometric mean (geometric %CV)) is given as 89.34 ^b (32) ng/mL/mg. Further, in data set [1] (setting [9]), the AUClast is 7.859 (14) ng·h/mL, the CL was 187.2 (15) mL/min, the Cmax is on record as 8.514 (32) ng/mL and the Vss was 85.53 (15) L. Also, in data set [2] (i.v. 100 μg 14C (Reference, period 1), urine), the “14C_Total(dn) (14C_Total in dpm/radioactivity dose in dpm), geometric mean” value was 0.390. The 14C-Total urinary excretion in data set [2] (i.v. 100 μg 14C, period 1, N = 6) is 319,000 (19) dpm and 319,000 dpm. In addition, the “Total 14C in urine as percent of administered dose (% 14C_Total)” value in data set [2] (i.v. administration) worked out at 39%. Moreover, in data set [2] (oral 100 μg 14C, period 2, N = 8), the 14C-Total urinary excretion is 320,400 (10) dpm and 320,400 dpm. Further, the “Total 14C in urine as percent of administered dose (% 14C_Total)” value in data set [2] (oral administration) was 44%.

Broadly, the CL/F is the apparent clearance, not corrected for the fraction that reaches the circulation. A word on the Vd: it is the apparent volume that relates the amount in the body to the concentration in plasma or blood. High values mean extensive tissue distribution, low ones confinement near the circulation. In general, clearance refers to a measure of how efficiently the substance is removed, as volume per time. What is called half-life is how long it takes for the measured level to halve. Lower therefore signals fast loss. Usually AUC(0-inf) stands for total exposure, with the tail of the curve extrapolated. The term AUC(0-t) denotes exposure summed from dosing to a finite time, without extrapolation to infinity. In general, Vd/F refers to the volume of distribution divided by bioavailability. Regarding `CCOc1ccc(Cc2cc([C@]34OC[C@](CO)(O3)[C@@H](O)[C@H](O)[C@H]4O)ccc2Cl)cc1` [ertugliflozin], in [1] (15 mg oral unlabeled (Test)), the “AUCinf(dn), adjusted least squares geometric mean” value was found to be 93.16 ng·h/mL/mg. In data set [1] (15 mg oral unlabeled, HPLC-MS/MS, LLOQ 0.5 ng/mL), the “Time quantifiable in plasma postdose” value worked out at 72 h. The compound further displayed a t1/2 in data set [1] (15 mg oral unlabeled, listed as Unlabeled ertugliflozin) of 14.04 ± 2.17 h. For the same compound, in [1] (setting [10]), the “AUCinf(dn)” value is 93.16 (13) ng·h/mL/mg and the “Cmax(dn)” value is reported as 17.09 (14) ng/mL/mg. The CL/F in data set [1] (15 mg oral unlabeled, geometric mean (geometric %CV)) was 178.7 mL/min. The Permeability classification entry in data set [1] (based on F and Fa ∼100%) is recorded as “highly permeable”. In data set [1] (human, plasma, iv, 100 ug), this compound returned a Vd of 85.5 L and a clearance of 187 mL/min. Besides, the half-life in data set [1] (human, plasma, iv, 100 ug, t1/2, 100 μg i.v. 14C) was 8.1 h. Also, in data set [1] (human, plasma, po, 15 mg), the AUC(0-inf) came out at 1400 ng·h/mL, the AUC(0-t) amounted to 1380 ng·h/mL, the Cmax is 256 ng/mL and the Vd/F was 215 L. For the same compound, the half-life in [1] (human, plasma, po, 15 mg, t1/2, 15 mg oral unlabeled) was 14 h. Further, the “Absolute oral bioavailability F: Ratio (Test/Reference) of adjusted means” value in data set [1] (oral 15 mg vs i.v. 14C 100 μg, fasted, N = 8) is 105% and 104.73%. Also, in data set [2] (all available data (N = 8 oral; N = 6 i.v.)), the “Fraction absorbed Fa: geometric mean ratio (90% CI), mixed-effects model” value was found to be 110%. Further, the Oral absorption result in data set [2] (fasted conditions) was “complete; also recorded: completely absorbed”. For the same compound, in data set [2] (oral (Test, period 2), urine 0–96 h), the “14C_Total(dn) (14C_Total in dpm/radioactivity dose in dpm), geometric mean” value is listed as 0.432. For the same compound, the “Fraction absorbed Fa: ratio (Test/Reference) of geometric means” value in data set [2] (six subjects with complete urine data for both treatments, fasted) is 111% and 110.71%. The Tolerability result in [3] (following i.v. and oral administration, healthy men) is given as “well tolerated”. Besides, the Adverse events entry in [3] (period 1 (i.v. administration)) was “Three subjects experienced three AEs (back pain and two episodes of headache)”. Moreover, the Adverse events entry in data set [3] (period 2 (oral administration)) is “one subject experienced one AE (nasal congestion)”. Besides, in data set [4], the “Dose proportionality in exposure (AUC and Cmax)” value is “dose proportionality in exposure”. The Principal biotransformation pathway entry in data set [5] (humans) is reported as “glucuronidation”. Further, the “Renal excretion of unchanged ertugliflozin” value in [5] (single 25-mg oral 14C dose, healthy male subjects) is 1.5%. Moreover, the “Human fraction of dose absorbed (Fa) from mean urinary 14C recovery” value in data set [5] (single 25-mg oral 14C dose) is “at least 50%”. The “Estimated Fa” value in data set [6] is about 75%. For the same compound, the “Estimated Fa” value in [7] was about 100%. Besides, the BA/AB ratio in the data set on Caco‐2 cells (Caco-2) is given as 2.1. In addition, in the data set with Caco‐2 cells (apical (A) to basolateral (B) direction), the Permeability coefficient was 4.1 ×10⁻⁶ cm/s. Moreover, in data set [8], the Solubility classification result is on record as “highly soluble” and the “Solubility of 15 mg in 250 mL aqueous media” value is “completely soluble”.
